MITF TRPM1 HTS = MITF TRPM1 promoter activation in melanoma cells; SK-MEL-5 TRPM1-promoter luciferase, 24 h; % of positive control, neutral wells = 0; activation, % at 12.5 µM; 300,000 compounds, 0.75% hits;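 active = mean activation of at least 80% with every replicate also reaching 80%; inconclusive = mean reaches 80% but some replicate falls short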
Wnt bcat act = Wnt/beta-catenin pathway activation; Wnt/beta-catenin reporter cell assay, activator, plate reader; activation, % at 9.35 µM; 300,000 compounds, 1.2% hits; AID 743398; in the data active = activation above about 30%, passing the limit was not always enough; inconclusive = no clear call, values can overlap the other calls
Cneo AK release = causes C. neoformans cell lysis | 360,000 compounds, 0.2% hits | adenylate kinase release luminescence, 4 h; normalised: neutral wells 0, clomiphene wells 100 | lysis activity, % at 15 µM;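 active = mean lysis activity across replicates of at least 80%, whatever share of replicates individually reach that level; inactive = mean lysis activity below 80%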
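Material – log-phase Cryptococcus neoformans yeast cells · Input – 5 × 10^6 yeast cells/mL · Medium – fresh YPD growth medium · Doses – single compound concentration per well · Timing – static 4 h at 37 °C with compound, 1 h detection · Detection – adenylate kinase release luminescence · Read-out – signal increase indicating cell lysis · Control set – Clomiphene as positive lysis control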
PGC1a acetyl inh = lowers PGC1a acetylation signal in U2OS cells | AlphaScreen anti-acetyl-lysine; with virally co-expressed GCN5 acetyltransferase | inhibition, % at 15.6 µM | 350,000 compounds, 0.17% hits | AID 651687;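 active = every replicate shows inhibition of at least 40%; inconclusive = mean inhibition at least 40% but some replicate below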
Of the large screens only hits and unclear results are named; the others gave an inactive call. The list is not random: actives were taken first. Their share in the collection is about 1.5%.

CCCN1[C@@H]2Cn3c(ccc(-c4cccnc4)c3=O)[C@H]1[C@@H](C(=O)NCCc1cn(C)cn1)[C@@H]2CO	none (no result: MITF TRPM1 HTS, Wnt bcat act, PGC1a acetyl inh)
O=c1[nH]nc(-c2ccc(NCCO)c([N+](=O)[O-])c2)c2ccccc12	none
Cc1noc(C)c1S(=O)(=O)Nc1ccc2c(c1)C(=O)N([C@@H](C)CO)C[C@H](C)[C@@H](CN(C)C(=O)Nc1ccc(C(F)(F)F)cc1)OCCCC[C@H](C)O2	none (no result: MITF TRPM1 HTS, Wnt bcat act)
CC(C)(C)OC(=O)C[C@@H]1C/C=C\C[C@@H](CC(=O)N[C@H](CO)Cc2ccccc2)C(=O)N2CCC[C@@H]2COC1=O	Wnt bcat act 56 (no result: PGC1a acetyl inh)
COCCNC(=O)C[C@H]1C=C[C@H](NS(=O)(=O)c2ccc(C)cc2)[C@@H](CO)O1	Cneo AK release 105 (no result: MITF TRPM1 HTS, Wnt bcat act)
CCOC(=O)c1ccc(NC(=O)C2CC3CCC2C3)cc1 (configuration not stated)	Wnt bcat act 45.5 (no result: MITF TRPM1 HTS)
COc1ccc(S(=O)(=O)N(C)C[C@@H]2OCCCC[C@H](C)Oc3ccc(NC(=O)Nc4c(C)noc4C)cc3C(=O)N([C@@H](C)CO)C[C@H]2C)cc1	none (no result: MITF TRPM1 HTS, Wnt bcat act)
COCCNC(=O)C[C@H]1C=C[C@@H](NS(=O)(=O)c2ccc(C)cc2)[C@H](CO)O1	Cneo AK release 93 (no result: MITF TRPM1 HTS, Wnt bcat act)
C#CC(=O)N(c1cccc(OC)c1)C(C(=O)NC1CCCC1)c1cccs1 (configuration not stated)	PGC1a acetyl inh 93
COCC(=O)Nc1ccc2c(c1)OC[C@@H](C)N(Cc1ccccc1F)C[C@H](C)[C@@H](OC)CN(C)C2=O	none (no result: MITF TRPM1 HTS, Wnt bcat act, Cneo AK release)
O=C(C[C@@H]1CC[C@H](NC(=O)Cc2ccccn2)[C@H](CO)O1)NCCc1ccccc1	Cneo AK release 80.6 (no result: MITF TRPM1 HTS, Wnt bcat act)
C[C@@H]1CN([C@H](C)CO)C(=O)c2c(c3ccccc3n2C)-c2ccccc2CO[C@H]1CN(C)S(=O)(=O)c1cccs1	Cneo AK release 90 (no result: MITF TRPM1 HTS, Wnt bcat act)
C[C@@H]1CN([C@@H](C)CO)C(=O)c2cc(Br)cnc2O[C@H]1CN(C)CC1CCOCC1	none (no result: MITF TRPM1 HTS, Wnt bcat act)
C[C@@H]1CCCCO[C@@H](CN(C)C(=O)Nc2ccc3c(c2)OCO3)[C@@H](C)CN([C@H](C)CO)C(=O)c2cc(NC(=O)Nc3cccc4ccccc34)ccc2O1	Cneo AK release 105 (no result: MITF TRPM1 HTS, Wnt bcat act)
CCCN1C[C@@H](C)[C@@H](OC)CN(C)C(=O)c2cc(NC(=O)CC)ccc2OC[C@H]1C	none (no result: MITF TRPM1 HTS, Wnt bcat act, Cneo AK release)
Cc1cc(Cl)cc2sc(NC(=O)c3ccco3)nc12	MITF TRPM1 HTS 88 (no result: Wnt bcat act)
C[C@H](CO)N1C[C@H](C)[C@@H](CN(C)S(=O)(=O)c2cn(C)cn2)Oc2ccc(NC(=O)CCC(F)(F)F)cc2CC1=O	none (no result: MITF TRPM1 HTS, Wnt bcat act)
Cc1ccc(NC(=O)c2ccc(C)cc2)cc1	none
CC(=O)NC[C@H]1[C@@H](c2ccc(C3=CCCC3)cc2)[C@@H](CO)N1C(=O)NC(C)C	Cneo AK release 120 (no result: MITF TRPM1 HTS, Wnt bcat act)
Cc1[nH]c2ccccc2c1/C=N/Nc1nc2ccccc2[nH]1	Wnt bcat act 98 (no result: MITF TRPM1 HTS)
COc1ccc(S(=O)(=O)N2C[C@H](O)COC[C@H]3O[C@H](CC(=O)N[C@@H]4CCN(Cc5ccccc5)C4)CC[C@@H]32)cc1	none (no result: MITF TRPM1 HTS, Wnt bcat act)
Cc1ccc(CSCc2nc3ccccc3[nH]2)cc1	none (no result: Cneo AK release)
C[C@@H]1CN([C@H](C)CO)C(=O)c2cc(NC(=O)CCC(F)(F)F)ccc2O[C@@H](C)CCCCO[C@@H]1CN(C)C(=O)c1ccncc1	Cneo AK release 89 (no result: MITF TRPM1 HTS, Wnt bcat act)
Cc1ccc(NC(=O)Nc2ccnc(-c3cccnc3)n2)cc1	Wnt bcat act 55 (no result: Cneo AK release)
CC(C)NC(=O)N(C)C[C@H]1Oc2cc(C#Cc3ccc(F)cc3)ccc2S(=O)(=O)N([C@H](C)CO)C[C@@H]1C	none (no result: MITF TRPM1 HTS, Wnt bcat act)
O=C(Nc1ccccc1)c1cc(C2CCCN(C(=O)c3cccs3)C2)on1 (configuration not stated)	Wnt bcat act 34.4 (no result: MITF TRPM1 HTS, PGC1a acetyl inh)
O=C(C[C@H]1C=C[C@@H](NC(=O)c2cccc(F)c2)[C@H](CO)O1)NCCN1CCCC1	none (no result: MITF TRPM1 HTS, Wnt bcat act)
O=C(Nc1sc(-c2ccccc2)cc1C(=O)O)c1ccccc1	Wnt bcat act 34
COc1ccc(CCC(=O)Nc2ccc(OC)c(S(=O)(=O)N3CCCCC3)c2)cc1OC	none
CC=Cc1ccc2n(c1=O)C[C@@H]1[C@@H](CO)[C@H](C(=O)NCc3ccc4c(c3)OCO4)[C@H]2N1C(=O)COC (mixture of isomers)	none (no result: MITF TRPM1 HTS, Wnt bcat act, PGC1a acetyl inh)
NC(=O)C1CCN(c2ccc3c(c2)S(=O)(=O)c2ccccc2C3=O)CC1	none
CCOC(=O)c1sc(S(C)(=O)=O)c2c1CCc1conc1-2	Wnt bcat act 54.8 (no result: MITF TRPM1 HTS)
COC(=O)C[C@@H]1C[C@@H]2c3cc(NC(=O)Nc4ccccc4)ccc3O[C@@H]2[C@@H](CO)O1	none (no result: MITF TRPM1 HTS, Wnt bcat act)
O=C1/C(=C/c2ccccn2)COc2ccccc21	none (no result: Cneo AK release)
C(=N\Nc1nc2ccccc2[nH]1)/c1cccc2cccnc12	Wnt bcat act 37 (no result: MITF TRPM1 HTS)
C[C@@H]1CN([C@H](C)CO)C(=O)Cc2cc(NC(=O)C3CCCCC3)ccc2O[C@H]1CN(C)C(=O)Nc1ccc(F)cc1	none (no result: MITF TRPM1 HTS, Wnt bcat act)
Cc1noc(C)c1NC(=O)Nc1cccc2c1O[C@H](CN(C)Cc1ccc(Oc3ccccc3)cc1)[C@H](C)CN([C@@H](C)CO)C2=O	PGC1a acetyl inh 100 (no result: MITF TRPM1 HTS, Wnt bcat act)
CCOC(=O)/C=C1/SCC(=O)N1CC(=O)Nc1cccc(F)c1	none
Cc1nc2nc(-c3cccs3)[nH]c2cc1Br	Wnt bcat act 66 (no result: MITF TRPM1 HTS)
O=C(Nc1ccc2ncccc2c1)c1cccc(Br)c1	Wnt bcat act 33
CC(=O)n1nc(-c2ccccc2)cc1-c1ccccc1	Wnt bcat act 64.2 (no result: Cneo AK release, PGC1a acetyl inh)
N#Cc1cc(O)c(-n2nnc3ccccc32)cc1C#N	none
C(=Nn1cnnc1)c1ccc2c(c1)CCC2	Cneo AK release 82 (no result: MITF TRPM1 HTS)
CCNC(=O)C[C@H]1CC[C@@H]2[C@@H](COc3ccc(NC(=O)c4ccccc4)cc3C(=O)N2C)O1	none (no result: MITF TRPM1 HTS, Wnt bcat act)
Cc1ccc(NC(=O)c2ccc3c(c2)nnn3C)cc1	Wnt bcat act 39 (no result: Cneo AK release, PGC1a acetyl inh)
C#CCN(C[C@@H]1[C@@H](OC(=O)NCc2ccc(OC)c(OC)c2)[C@@H](OC(=O)NCc2ccc(OC)c(OC)c2)Cn2c(=O)ccc(=O)n21)S(=O)(=O)c1ccc(C)cc1	none (no result: MITF TRPM1 HTS)
O=C(Nc1nc2c(F)cccc2s1)c1ccco1	Wnt bcat act 43

Assay outcomes as filed in PubChem.
